Measured values from different studies.
Protocols differ between the studies behind these lines. Converted amounts (≈) assume the structure as drawn.
Organism: Bacillus subtilis

CN(/N=C/c1cn(-c2ccc(C(=O)O)cc2)nc1-c1cccc(F)c1)c1ccccc1  MIC (microbial growth; ATCC6623): 12.5 µg/mL (≈ 30.2 µM)
Cc1ccc(-c2nn(-c3ccccc3)cc2C=C(C#N)C2=NC(=O)CS2)cc1  inhibition zone (microbial growth; well diffusion; 100000 µg/mL): 21 mm
O=C(N[C@H](CO)[C@H](O)c1ccc([N+](=O)[O-])cc1)C(Cl)Cl  inhibition zone (microbial growth; disc diffusion; 50 µg/disc): 21 mm
O=C(O)CN1C(=O)/C(=C/c2ccc(-c3ccc(N(c4ccccc4)c4ccccc4)cc3)cc2)NC1=S  MBC (microbial killing; broth dilution; ATCC6633): 3.9 µg/mL (≈ 7.71 µM)
O=C(O)c1cn(C2CC2)c2cc(N3CCNCC3)c(F)cc2c1=O  inhibition zone (microbial growth; 6633; 1000 µg/mL): 29 mm
N#CC(=Cc1cn(-c2ccccc2)nc1-c1ccccc1)C1=NC(=O)CS1  MBC (microbial killing; broth dilution): 0.25 µg/mL (≈ 0.675 µM)
O=C(O)CN1C(=O)/C(=C/c2ccc(-c3ccc(N(c4ccccc4)c4ccccc4)cc3)c3ccccc23)NC1=S  MBC (microbial killing; broth dilution; ATCC6633): > 1000 µg/mL
Cc1c(NC(=O)CC2=NC(=O)CS2)c(=O)n(-c2ccccc2)n1C  inhibition zone (microbial growth; well diffusion; 100000 µg/mL): 26 mm
O=C1NC(=S)N/C1=C\c1c2ccccc2c(-c2ccc(N(c3ccccc3)c3ccccc3)cc2)c2ccccc12  MBC (microbial killing; broth dilution; ATCC6633): > 1000 µg/mL
CCOC(=O)c1c(N)csc1-c1cn(-c2ccccc2)nc1-c1ccccc1  inhibition zone (microbial growth; well diffusion; 100000 µg/mL): 23 mm
O=C(O)CN1C(=O)/C(=C/c2ccc(-c3ccc(N(c4ccccc4)c4ccccc4)cc3)cc2)SC1=S  MBC (microbial killing; broth dilution; ATCC6633): 1.95 µg/mL (≈ 3.73 µM)
CN(/N=C/c1cn(-c2ccc(C(=O)O)cc2)nc1-c1ccc(F)cc1)c1ccccc1  MIC (microbial growth; ATCC6623): 12.5 µg/mL (≈ 30.2 µM)
CC[C@H]1OC(=O)[C@H](C)[C@@H](O[C@H]2C[C@@](C)(OC)[C@@H](O)[C@H](C)O2)[C@H](C)[C@@H](O[C@@H]2O[C@H](C)C[C@H](N(C)C)[C@H]2O)[C@](C)(O)C[C@@H](C)/C(=N\OCOCCOC)[C@H](C)[C@@H](O)[C@]1(C)O  inhibition zone (microbial growth; disc diffusion; ATCC6633; 20000 µg/mL; 24 h): 23 mm
